# Laboratory results: ChEMBL document CHEMBL1133172, “Discovery of orally active nonpeptide vitronectin receptor antagonists based on a 2-benzazepine Gly-Asp mimetic” (J Med Chem, 2000)
# Columns and labels:
# Integrin alpha-V/beta-3 [1] = target: T1, Integrin alpha-V/beta-3 (Homo sapiens, UniProt P05106+P06756); assay: HEK cell adhesion mediated by alpha v beta 3 integrin; type: functional, cell-based, HEK293
# How it was run: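 HEK 293 cells transfected with human αvβ3; inhibition of their adhesion to purified human vitronectin measured. IC50 as the mean of two experiments run in triplicate, with an internal standard.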
# [2] = target: Integrin alpha-IIb/beta-3 (Homo sapiens, UniProt P05106+P08514); assay: Binding affinity for alpha IIb beta-3 integrin; type: protein-complex assay
# Integrin alpha-IIb/beta-3, sequence (P05106 27-788 limits assumed): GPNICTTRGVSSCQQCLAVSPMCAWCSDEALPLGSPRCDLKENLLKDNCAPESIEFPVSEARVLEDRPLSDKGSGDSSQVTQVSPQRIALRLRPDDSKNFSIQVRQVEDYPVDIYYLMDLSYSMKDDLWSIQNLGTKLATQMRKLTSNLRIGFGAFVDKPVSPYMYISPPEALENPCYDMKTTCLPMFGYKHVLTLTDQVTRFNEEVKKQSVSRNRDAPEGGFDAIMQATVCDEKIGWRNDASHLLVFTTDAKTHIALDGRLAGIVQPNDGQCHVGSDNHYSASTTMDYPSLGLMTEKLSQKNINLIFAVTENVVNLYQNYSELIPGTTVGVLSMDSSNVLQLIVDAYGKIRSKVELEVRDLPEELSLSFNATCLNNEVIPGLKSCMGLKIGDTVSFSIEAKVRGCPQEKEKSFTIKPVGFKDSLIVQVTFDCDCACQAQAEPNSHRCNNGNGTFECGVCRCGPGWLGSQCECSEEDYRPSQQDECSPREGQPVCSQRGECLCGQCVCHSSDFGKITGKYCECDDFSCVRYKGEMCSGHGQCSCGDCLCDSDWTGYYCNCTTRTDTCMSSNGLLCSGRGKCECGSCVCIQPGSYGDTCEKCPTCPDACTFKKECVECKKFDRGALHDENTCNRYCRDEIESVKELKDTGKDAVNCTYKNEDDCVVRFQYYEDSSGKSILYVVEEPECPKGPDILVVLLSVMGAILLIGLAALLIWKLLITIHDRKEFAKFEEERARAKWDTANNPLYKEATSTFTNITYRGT
# Integrin alpha-IIb/beta-3, sequence (P08514 32-887 limits assumed): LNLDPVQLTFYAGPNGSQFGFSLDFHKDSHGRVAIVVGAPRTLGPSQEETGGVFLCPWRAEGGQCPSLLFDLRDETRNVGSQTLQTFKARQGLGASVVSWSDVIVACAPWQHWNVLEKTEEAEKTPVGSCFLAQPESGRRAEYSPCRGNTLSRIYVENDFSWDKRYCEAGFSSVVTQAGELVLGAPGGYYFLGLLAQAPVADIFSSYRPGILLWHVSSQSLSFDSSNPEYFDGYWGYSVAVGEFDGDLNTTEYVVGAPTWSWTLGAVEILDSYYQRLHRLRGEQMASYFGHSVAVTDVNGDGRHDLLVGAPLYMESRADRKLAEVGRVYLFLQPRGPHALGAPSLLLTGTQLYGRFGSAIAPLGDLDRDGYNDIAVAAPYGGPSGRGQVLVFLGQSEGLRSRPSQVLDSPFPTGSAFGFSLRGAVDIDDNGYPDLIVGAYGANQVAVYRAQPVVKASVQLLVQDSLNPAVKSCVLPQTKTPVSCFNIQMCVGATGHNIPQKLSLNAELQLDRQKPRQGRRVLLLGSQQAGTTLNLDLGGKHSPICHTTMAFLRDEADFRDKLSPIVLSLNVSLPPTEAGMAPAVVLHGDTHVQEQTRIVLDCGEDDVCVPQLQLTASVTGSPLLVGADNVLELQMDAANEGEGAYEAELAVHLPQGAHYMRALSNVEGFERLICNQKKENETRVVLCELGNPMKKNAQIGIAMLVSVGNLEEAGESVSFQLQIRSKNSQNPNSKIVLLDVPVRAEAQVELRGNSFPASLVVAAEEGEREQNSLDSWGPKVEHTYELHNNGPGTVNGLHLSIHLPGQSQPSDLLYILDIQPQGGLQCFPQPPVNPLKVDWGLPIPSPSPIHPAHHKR
# Integrin alpha-IIb/beta-3, sequence (P08514 891-1039 limits assumed): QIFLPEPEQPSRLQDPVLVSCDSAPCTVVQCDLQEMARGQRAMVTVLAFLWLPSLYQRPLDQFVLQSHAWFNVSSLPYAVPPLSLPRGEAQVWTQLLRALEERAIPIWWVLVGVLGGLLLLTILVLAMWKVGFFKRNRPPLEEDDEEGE
# How it was run: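 Human αIIbβ3 competition binding, 3H-SK&F 107260 as the displaced radioligand; Ki averaged over two to three separate experiments.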
# [3] = Oral bioavailability in rat; type: ADME, organism-based; details: in vivo
# How it was run: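 Rat iv and po dosing; plasma concentration–time data from two to three animals; oral bioavailability calculated from dose-normalized iv and po AUC values.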
# [4] = Half life period in rat; type: ADME, organism-based; details: in vivo
# How it was run: (§1)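 Rats; plasma concentration–time data of test compound from two to three separate animals, analysed noncompartmentally for half-life and clearance.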
# [5] = Plasma clearance in rat; type: ADME, organism-based; how it was run: as §1
# Integrin alpha-V/beta-3 [6] = target: T1, Integrin alpha-V/beta-3; assay: Binding affinity for Vitronectin receptor (alpha V beta 3); type: protein-complex assay
# How it was run: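 Competition binding to human αvβ3 with displacement of 3H-SK&F 107260; Ki from the mean of two to three separate experiments.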
# T1 sequence (P05106 27-788 limits assumed): as the sequence (P05106 27-788 limits assumed) above
# T1 sequence (P06756 31-889 limits assumed): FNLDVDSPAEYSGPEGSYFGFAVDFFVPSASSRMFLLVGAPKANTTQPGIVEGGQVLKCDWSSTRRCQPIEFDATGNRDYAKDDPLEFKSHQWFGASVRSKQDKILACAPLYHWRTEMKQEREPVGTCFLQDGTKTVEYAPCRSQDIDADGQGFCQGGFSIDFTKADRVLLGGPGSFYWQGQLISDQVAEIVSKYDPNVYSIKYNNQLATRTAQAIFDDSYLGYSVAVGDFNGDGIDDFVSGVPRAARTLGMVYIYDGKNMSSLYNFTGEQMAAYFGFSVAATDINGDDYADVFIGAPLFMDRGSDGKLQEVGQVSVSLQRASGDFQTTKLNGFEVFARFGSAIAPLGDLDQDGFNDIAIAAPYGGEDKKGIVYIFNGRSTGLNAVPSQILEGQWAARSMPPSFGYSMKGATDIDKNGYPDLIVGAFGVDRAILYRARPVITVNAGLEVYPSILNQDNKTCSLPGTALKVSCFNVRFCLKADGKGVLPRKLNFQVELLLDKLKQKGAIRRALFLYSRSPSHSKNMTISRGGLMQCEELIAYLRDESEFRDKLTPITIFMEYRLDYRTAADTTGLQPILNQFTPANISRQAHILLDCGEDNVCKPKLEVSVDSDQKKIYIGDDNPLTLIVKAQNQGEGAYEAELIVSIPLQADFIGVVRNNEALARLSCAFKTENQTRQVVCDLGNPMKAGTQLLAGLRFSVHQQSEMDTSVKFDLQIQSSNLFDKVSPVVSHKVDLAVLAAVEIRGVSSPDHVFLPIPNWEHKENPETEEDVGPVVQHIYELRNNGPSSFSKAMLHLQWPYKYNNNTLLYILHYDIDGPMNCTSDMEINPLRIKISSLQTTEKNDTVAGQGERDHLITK
# T1 sequence (P06756 891-1048 limits assumed): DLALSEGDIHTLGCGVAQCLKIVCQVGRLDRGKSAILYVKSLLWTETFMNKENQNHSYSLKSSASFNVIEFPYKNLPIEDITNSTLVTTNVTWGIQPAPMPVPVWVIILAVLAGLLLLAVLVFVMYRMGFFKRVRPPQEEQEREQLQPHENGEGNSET
IC50 (Integrin alpha-V/beta-3 [1]) [nM],Ki [2] [nM],bioavailability [3] [%],half-life [4] [min],clearance [5] [mL/min/kg],Ki (Integrin alpha-V/beta-3 [6]) [nM],SMILES
53,9000,19,25,63,1.3,O=C(O)CC1Cc2ccc(OCCCNc3ccccn3)cc2CN(CC(F)(F)F)C1=O (stereo unspecified)
12,3300,34,360,16,0.9,O=C(O)C[C@@H]1Cc2ccc(OCCCNc3ccccn3)cc2CN(CC(F)(F)F)C1=O
390,–,4,19,60,20,O=C(O)C[C@H]1Cc2ccc(OCCCNc3ccccn3)cc2CN(CC(F)(F)F)C1=O
75,30000,9,16,50,1.9,CN1Cc2cc(OCCCNc3ccccn3)ccc2CC(CC(=O)O)C1=O (stereo unspecified)
–,–,–,192,4,–,O=C(O)C[C@@H]1Cc2ccc(OCCCNc3ccccn3)cc2Cc2ccccc21
3,3800,72,53,25,1.2,CNc1cccc(CCOc2ccc3c(c2)CN(CC(F)(F)F)C(=O)[C@H](CC(=O)O)C3)n1
